Source: PubChem BioAssay
Most compounds without a hit are left out; they make up all but 3.7% or so of the library.
MDM2 E3 inh: MDM2-luciferase reporter signal enhancers, primary screen, MDM2 E3 ligase inhibitor project, cell-based, luminescence, 1536-well | 210,000 tested, 0.11% active | signal enhancement, % at 5 µM | E3 ubiquitin-protein ligase Mdm2 (Homo sapiens), Q00987 | cell-based MDM2 ubiquitination luciferase reporter, 2 h; 0 = plate control, 100 = twice control, blank-subtracted | AID 1230, 2008;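 active means signal enhancement of 30% or more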;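 further: luminescence tracks abundance of the self-degrading MDM2-luciferase fusion protein; higher signal means inhibition of MDM2 E3 ligase activity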
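System: stable MDM2–luciferase fusion reporter cells / Input: 2000 cells seeded into each well / Schedule: 4 h settle plus 2 h compound, 37 °C / Compound: single-point 5 µM / Buffer or medium: cells held in DMEM / Benchmarks: control and blank well means / Evaluation: percent signal gain over controls, blank-subtracted / Measured by: luciferase luminescence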
XBP1 UPR activ: activators of adaptive XBP1 UPR arm, primary screen, cell-based, CHO-XBP1 luciferase reporter, luminescence, uHTS | 330,000 tested, 0.33% active | activation, % at 20 µM | IRE1-XBP1 UPR activation; percent of tunicamycin response, DMSO as zero;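 active means versus positive control, 20 µM dose yields 30% or more activation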;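 further: 100% = tunicamycin at 10 µg/mL and 0% = DMSO only wells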
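Material – CHO cell line with stable XBP1 luciferase reporter · Buffer or medium – F12 plus 10% FBS · Compound – single point, 20 µM final compound, 1% DMSO · Schedule – 16-18 h cell attachment at 37 °C, then 6 h compound exposure · Signal – Steady-Glo luminescence read · Benchmarks – high control tunicamycin 10 µg/mL final, low control DMSO vehicle only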
Dynein transport: inhibitors of GR-EGFP nuclear translocation, primary screen, dynein cargo transport inhibitor project, imaging, high-content, 3617.4 mouse cells; AID 1381, 2008; z-score, hits read low; 220,000 tested, 0.47% active; test concentration mostly 20 µM; stimulated with dexamethasone, 1 µM; hits give low values;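 active means plate z-score of nuclear minus cytoplasmic receptor signal below a set negative limit, without overly bright fluorescence or cell loss, cut at about -3.5 in these data, passing the limit was not always enough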;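 further: z-score of nuclear minus cytoplasmic ring GR-EGFP intensity difference per well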
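Buffer or medium: Induction medium lacking tetracycline, stripped serum | Also added: Dexamethasone agonist, 1.0 µM final, for 30 min | Timing: 48 h induction, 1 h compound, 30 min dex at 37 °C | Detection: Formaldehyde fixation, Hoechst nuclear stain, 10x automated fluorescence imaging | Measure: Nuclear versus cytoplasmic GR-EGFP signal, averaged per well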
Mdm2-MdmX inh: inhibitors of human Mdm2-MdmX association, primary screen, cell-based, luminescence, split luciferase, SaOS-2, uHTS. SaOS-2 split-luciferase Mdm2/MdmX complementation. 330,000 tested, 3% active. inhibition, % at 8 µM. Protein Mdm4 (Homo sapiens) + E3 ubiquitin-protein ligase Mdm2 (Homo sapiens), …. AID 485346, 2010;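 active means inhibition of at least 50% at 8 µM in the primary screen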
CHOP UPR activ: activators of apoptotic CHOP UPR arm, primary screen, cell-based, CHO-CHOP luciferase reporter, luminescence, uHTS. UPR activation; percent of tunicamycin response over DMSO baseline. activation, % at 10 µM. 330,000 tested, 0.34% active;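 active means at 10 µM dose, activation of 40% or more, normalized to positive control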;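 further: 100% = tunicamycin at 10 µg/mL and 0% = DMSO alone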
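Dosing – one dose, 10 µM in 0.5% DMSO · System – CHO-CHOP cells, stable luciferase reporter of PERK-eIF2a-CHOP signalling · Input – 500 cells/well · Control set – tunicamycin 10 µg/mL final as positive, DMSO-only wells as negative · Timing – 6 h compound treatment, 37 °C · Measure – % activation vs tunicamycin · Technique – luminescence read with Steady-Glo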
B2AR ag: beta2AR agonists driving receptor internalization, primary screen, cell-based, FAP fluorogen, flow cytometry; Beta-2 adrenergic receptor (Homo sapiens), P07550; Am2.2-beta2AR cells; response, % (concentration not given with the values); 340,000 tested, 0.43% active; AID 504454, 2011;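 active means response above a set limit, near 3 SD of response in nonfluorescent compounds, cut at about 42% in these data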
Target sequence (P07550 whole entry, looked up): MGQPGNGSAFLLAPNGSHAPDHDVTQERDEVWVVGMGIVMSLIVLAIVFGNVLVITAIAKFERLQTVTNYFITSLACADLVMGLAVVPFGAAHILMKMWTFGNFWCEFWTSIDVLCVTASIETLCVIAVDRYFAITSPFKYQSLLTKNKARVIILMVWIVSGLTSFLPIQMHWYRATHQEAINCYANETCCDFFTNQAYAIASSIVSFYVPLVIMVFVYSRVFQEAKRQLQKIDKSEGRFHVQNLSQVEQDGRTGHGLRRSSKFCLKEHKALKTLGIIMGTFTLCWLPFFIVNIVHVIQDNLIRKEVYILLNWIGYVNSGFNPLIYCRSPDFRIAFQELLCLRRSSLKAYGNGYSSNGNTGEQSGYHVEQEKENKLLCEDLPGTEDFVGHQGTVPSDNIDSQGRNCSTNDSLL
Mdm2-MdmX conf: Mdm2-MdmX complex disruptors, retested hits, confirmation, luminescence, single concentration. shares compounds with Mdm2-MdmX inh. Mdm2-MdmX binding, luminescent assay. inhibition, % at 8 µM. 10,000 tested, 55% active; in the data active means inhibition above about 40%
FLuc counter: full-length luciferase signal inhibition, confirmation, counter-screen for Mdm2/MdmX interaction inhibitor project, cell-based, single concentration, SaOS-2 | shares compounds with Mdm2-MdmX inh | SaOS-2 full-length luciferase counterscreen, luminescence | inhibition, % at 8 µM | 6,200 tested, 77% active;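 active means mean inhibition at 8 µM reaching about 37%, which flags the compound as non-specific, limit read from the data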;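 further: p53-null SaOS-2 cells with luciferase driven by a doxycycline-inducible promoter; compound on cells about two nights before reading with doxycycline added after day one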
Numbers without * were called inactive; . = no result given.

SMILES	MDM2 E3 inh	XBP1 UPR activ	Dynein transport	Mdm2-MdmX inh	CHOP UPR activ	B2AR ag	Mdm2-MdmX conf	FLuc counter
CN1CCN(S(=O)(=O)c2ccc(NC(=O)c3ccc(F)cc3Cl)cc2)CC1	.	-5	.	8	1	-5	.	.
O=[N+]([O-])c1cc(/C=N/NC(=S)Nc2ccccc2Cl)ccc1Cl	-20	1	-0.38	59*	7	29	21	.
COc1ccc(C2/C=C\CN(C(=O)OCc3ccccc3)CC(=O)N2Cc2ccc(F)cc2)cc1 (centres undefined)	1	0	-0.26	8	-3	0	.	.
O=C(Nc1ccccc1N1CCCCC1)C1CCN(S(=O)(=O)c2ccccc2C(F)(F)F)CC1	.	-3	.	-12	0	14	.	.
O=C(CNC(=O)c1ccc(F)cc1)N/N=C/c1cccnc1	.	-2	.	18	1	4	.	.
Cc1ccc(S(=O)(=O)N2CCN(C(=O)COC(=O)COc3ccc(Cl)cc3)CC2)c(C)c1	.	.	.	.	.	-4	.	.
O=C(N/N=C/c1ccc(O)cc1)c1ccc(COc2cc(Cl)ccc2Cl)o1	-1	14	0.41	61*	0	49*	24	.
O=C(CCN1C(=O)/C(=C\c2cccs2)SC1=S)Nc1ccccn1	-16	-2	0.34	11	0	-3	.	.
COc1cc(NC(=O)c2c(OC)cccc2OC)ccc1NC(=O)c1cc2ccccc2o1	.	1	.	-18	10	6	.	.
CN(CC(=O)Nc1ccccc1Cl)C(=O)COC(=O)c1nc(Cl)c(Cl)c(Cl)c1Cl	.	-2	.	78*	5	0	41*	31
COc1ccc(NC(=S)N(C(C)C)C2CCN(C(C)C)CC2)cc1Cl	.	0	.	17	-2	.	.	.
N#CC(c1ccccc1)c1ccc2c(C(F)(F)F)cc(C(F)(F)F)nc2n1 (centres undefined)	-8	0	-0.073	68*	1	19	9	.
Clc1ccc2oc3c(Cl)ncnc3c2c1	-27	1	-1.1	71*	1	37	4	.
Cc1ccc2nsnc2c1NC(=O)Cc1ccc(Cl)cc1	3	-1	-0.6	-15	3	-1	.	.
COC(=O)c1sc(S(=O)(=O)N2CCCCC2C)c(C(=O)OC)c1C (centres undefined)	.	-2	.	-3	-1	9	.	.
COc1ccc(-c2cc(=O)n(-c3nc4ccccc4[nH]3)[nH]2)cc1	-3	11	-0.93	93*	21	15	13	.
CCOC(=O)N1CCN(C(=O)c2ccc(Cn3c(=S)[nH]c4cc(OCC)c(OCC)cc4c3=O)cc2)CC1	17	-1	-0.47	54*	2	4	31	.
O=c1nc2cccc3c2=c(/c1=C(\O)c1ccccc1)c1ccccc1c3=O	-8	-5	0.95	52*	-2	11	28	.
CN(c1cccc(NC(=O)CN(c2ccc(F)cc2)S(C)(=O)=O)c1)S(C)(=O)=O	-21	1	2.2	0	0	4	.	.
CCN(CC)Cc1cc2[nH]c3c4ccc(Cl)cc4ncc3c2cc1OC	.	-2	0.17	54*	1	3	24	.
CC1(C)CC(NC(=O)c2cccc(S(=O)(=O)N(Cc3ccccc3)c3ccccc3)c2)CC(C)(C)N1	.	5	.	95*	-1	33	59*	61*
Cc1cccc(NC(=O)c2ccc(C(=O)Nc3cccc(C)c3)nc2)c1	-8	0	-0.5	56*	0	8	52*	56*
COc1c(Br)cc([N+](=O)[O-])c(OC)c1C(=O)NC(=O)Nc1cc(Cl)cc(Cl)c1	-4	15	-0.56	85*	8	20	79*	85*
CCN1CCN(c2nc(-c3ccccn3)nc3ccccc23)CC1	-9	-2	-0.31	6	-1	-7	.	.
COc1ccccc1NC(=O)NCCCCc1ccccc1	.	-6	.	2	0	-11	.	.
SMILES	MDM2 E3 inh	XBP1 UPR activ	Dynein transport	Mdm2-MdmX inh	CHOP UPR activ	B2AR ag	Mdm2-MdmX conf	FLuc counter
Cc1ccc(-c2nn3c(C)nnc3c3ccccc23)cc1S(=O)(=O)N(C)CCO	-11	-1	-1.1	53*	-1	-1	13	.
OCCNc1ncnc2ccc(Br)cc12	-11	-4	0.8	48	-4	-1	.	.
C/C(=N/NC(=O)COc1cc(C)ccc1C(C)C)C(=O)O	-13	0	0.065	7	0	14	.	.
O=C(Nc1cc(-c2ccccc2)nn1C1CCCCC1)c1ccc(Cl)cc1	.	2	.	11	-1	1	.	.
On1c(-c2ccc(Cl)cc2)nc2ccccc21	-8	2	-0.74	-14	1	-2	.	.
Cc1cc2oc(=O)cc(-c3ccccc3)c2c(C)c1-c1ccc(C#N)cc1	.	-2	.	-2	1	11	.	.
Cc1cc(NC(=O)C(C)SCC(=O)N(Cc2ccccc2)c2ccccc2)no1 (centres undefined)	.	-4	.	67*	1	6	45*	110*
Cc1ccc(S(=O)(=O)Nc2cccc(-c3ccc4nnc(C)n4n3)c2)s1	8	2	-1.5	65*	-2	0	24	.
COc1ccc(-c2sc3ccccc3c2-c2ccc(O)cc2)cc1	.	5	.	37	3	23	.	.
O=C(NC1CCSc2ccccc21)c1ccc(F)c(S(=O)(=O)N2CCOCC2)c1 (centres undefined)	.	-3	.	-11	-1	6	.	.
O=C(CSc1ccc(-c2ccccn2)nn1)Nc1ccc(F)c(F)c1	.	-2	.	67*	3	-7	43*	55*
